Reference: ChEMBL document CHEMBL3580574, “Design, Synthesis, and Biological Evaluation of Hexacyclic Tetracyclines as Potent, Broad Spectrum Antibacterial Agents” (J Med Chem, 2015)
In brackets after ≈: the same amount, converted by molar mass.

Tests used:
Format in all cases: functional
[1] = test system: Enterococcus faecalis; assay: Antibacterial activity against tet(M) tetracycline-resistant Enterococcus faecalis 327 assessed as bacterial growth inhibition by susceptibility testing assay; settings: Enterococcus faecalis, 327; read-out: MIC
Summary of the method: (§1)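 Broth microdilution MIC per CLSI in 96-well plates; compound stocks prepared and serially diluted in sterile deionized water; cation-adjusted Mueller Hinton broth prepared fresh and held at 4 °C before testing, supplemented with lysed horse blood as appropriate; runs accepted when comparator antibiotics fell within QC ranges for appropriate ATCC quality control strains.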

[2] = test system: Pseudomonas aeruginosa; assay: Antibacterial activity against Pseudomonas aeruginosa 555 BAA-47 assessed as bacterial growth inhibition by susceptibility testing assay; settings: Pseudomonas aeruginosa, 555 BAA-47; read-out: MIC
Summary of the method: (§2)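 Broth microdilution MIC per CLSI in cation-adjusted Mueller Hinton broth, made fresh and held at 4 °C before testing. Medium supplemented with lysed horse blood where appropriate. Compound stocks prepared and serially diluted in sterile deionized water. Runs were accepted against QC ranges for comparator antibiotics and ATCC QC strains.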

[3] = test system: Escherichia coli; assay: Antibacterial activity against tet(A) tetracycline-resistant Escherichia coli 155 assessed as bacterial growth inhibition by susceptibility testing assay; settings: Escherichia coli, 155; read-out: MIC; summary of the method: as §1
[4] = test system: Staphylococcus aureus; assay: Antibacterial activity against Staphylococcus aureus 101 ATCC 29213 assessed as bacterial growth inhibition by susceptibility testing assay; settings: Staphylococcus aureus, 101 ATCC 29213; read-out: MIC; summary of the method: as §2
[5] = test system: Escherichia coli; assay: Antibacterial activity against Escherichia coli 107 ATCC 25922 assessed as bacterial growth inhibition by susceptibility testing assay; settings: Escherichia coli, 107 ATCC 25922; read-out: MIC; summary of the method: as §2
[6] = test system: Staphylococcus aureus; assay: Antibacterial activity against methicillin-resistant, tet(M) tetracycline-resistant Staphylococcus aureus 161 assessed as bacterial growth inhibition by susceptibility testing assay; settings: Staphylococcus aureus, 161; read-out: MIC; summary of the method: as §1
[7] = test system: Acinetobacter baumannii; assay: Antibacterial activity against tet(B) tetracycline-resistant Acinetobacter baumannii 250 assessed as bacterial growth inhibition by susceptibility testing assay; settings: Acinetobacter baumannii, 250; read-out: MIC; summary of the method: as §1
[8] = test system: Klebsiella pneumoniae; assay: Antibacterial activity against Klebsiella pneumoniae 457 harboring CTX-M-15 gene assessed as bacterial growth inhibition by susceptibility testing assay; settings: Klebsiella pneumoniae, 457; read-out: MIC; summary of the method: as §1
[9] = test system: Enterobacter cloacae; assay: Antibacterial activity against tet(A) tetracycline-resistant Enterobacter cloacae 603 assessed as bacterial growth inhibition by susceptibility testing assay; settings: Enterobacter cloacae, 603; read-out: MIC; summary of the method: as §1
[10] = test system: Proteus mirabilis; assay: Antibacterial activity against Proteus mirabilis 385 assessed as bacterial growth inhibition by susceptibility testing assay; settings: Proteus mirabilis, 385; read-out: MIC; summary of the method: as §2
[11] = test system: Streptococcus pneumoniae; assay: Antibacterial activity against tet(M) tetracycline-resistant Streptococcus pneumoniae 160 assessed as bacterial growth inhibition by susceptibility testing assay; settings: Streptococcus pneumoniae, 160; read-out: MIC
[12] = test system: Staphylococcus aureus; assay: Antibacterial activity against tet(K) tetracycline-resistant Staphylococcus aureus 158 assessed as bacterial growth inhibition by susceptibility testing assay; settings: Staphylococcus aureus, 158; read-out: MIC
[13] = test system: Burkholderia cenocepacia; assay: Antibacterial activity against Burkholderia cenocepacia 240 assessed as bacterial growth inhibition by susceptibility testing assay; settings: Burkholderia cenocepacia, 240; read-out: MIC
Summary of the method: (§3)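 Medium supplemented with lysed horse blood where appropriate. Compound stocks prepared and serially diluted in sterile deionized water. Runs were accepted against QC ranges for comparator antibiotics and ATCC QC strains.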

[14] = test system: Enterococcus faecium; assay: Antibacterial activity against tet(M) tetracycline-resistant Enterococcus faecium 404 assessed as bacterial growth inhibition by susceptibility testing assay; settings: Enterococcus faecium, 404; read-out: MIC
[15] = test system: Stenotrophomonas maltophilia; assay: Antibacterial activity against Stenotrophomonas maltophilia 256 assessed as bacterial growth inhibition by susceptibility testing assay; settings: Stenotrophomonas maltophilia, 256; read-out: MIC; summary of the method: as §3

Row | Structure (SMILES) | MIC [1] [µg/mL] | MIC [2] [µg/mL] | MIC [3] [µg/mL] | MIC [4] [µg/mL] | MIC [5] [µg/mL] | MIC [6] [µg/mL] | MIC [7] [µg/mL] | MIC [8] [µg/mL] | MIC [9] [µg/mL] | MIC [10] [µg/mL] | MIC [11] [µg/mL] | MIC [12] [µg/mL] | MIC [13] [µg/mL] | MIC [14] [µg/mL] | MIC [15] [µg/mL]
1 | CN(C)[C@@H]1C(O)=C(C(N)=O)C(=O)[C@@]2(O)C(O)=C3C(=O)c4c(O)cccc4[C@@](C)(O)[C@H]3C[C@@H]12 [TETRACYCLINE] | > 32 | > 32 | > 64 | 0.125 (≈ 0.281 µM) | 1 (≈ 2.25 µM) | 64 (≈ 144 µM) | > 32 | 8 (≈ 18 µM) | > 32 | > 32 | – | – | – | – | –
2 | CN(C)[C@@H]1C(O)=C(C(N)=O)C(=O)[C@@]2(O)C(O)=C3C(=O)c4c(O)c5c(c(OC(F)(F)F)c4C[C@H]3C[C@@H]12)[C@@H]1[C@H](CN5)CC2CCCCN21 (stereo not given in full) | 0.0312 (≈ 0.0481 µM) | 16 (≈ 24.7 µM) | 0.125 (≈ 0.193 µM) | 0.0625 (≈ 0.0964 µM) | ≤ 0.0156 | 0.25 (≈ 0.385 µM) | 2 (≈ 3.08 µM) | 4 (≈ 6.17 µM) | 4 (≈ 6.17 µM) | 4 (≈ 6.17 µM) | ≤ 0.0156 | ≤ 0.0156 | 8 (≈ 12.3 µM) | ≤ 0.0156 | 1 (≈ 1.54 µM)
3 | CN(C)[C@@H]1C(O)=C(C(N)=O)C(=O)[C@@]2(O)C(O)=C3C(=O)c4c(O)c5c(c(F)c4C[C@H]3C[C@@H]12)C1NCCC1CN5 (mixture of isomers) | 2 | 32 | 1 | 2 | 0.5 | 4 | > 32 | 2 | 8 | 0.5 | 0.5 | 0.5 | > 32 | 1 | > 32
4 | CN(C)[C@@H]1C(O)=C(C(N)=O)C(=O)[C@@]2(O)C(O)=C3C(=O)c4c(O)c5c(c(F)c4C[C@H]3C[C@@H]12)[C@@H]1[C@@H](CCN1CCNCC(F)F)CN5 | 0.125 (≈ 0.197 µM) | > 32 | 4 (≈ 6.29 µM) | 0.5 (≈ 0.787 µM) | 0.25 (≈ 0.393 µM) | 1 (≈ 1.57 µM) | 8 (≈ 12.6 µM) | 4 (≈ 6.29 µM) | 8 (≈ 12.6 µM) | 8 (≈ 12.6 µM) | ≤ 0.0156 | 0.0312 (≈ 0.0491 µM) | 32 (≈ 50.3 µM) | 0.0625 (≈ 0.0983 µM) | 4 (≈ 6.29 µM)
5 | CC(=O)N(C)CCN1CCC2CNc3c(O)c4c(c(F)c3C21)C[C@H]1C[C@H]2[C@H](N(C)C)C(O)=C(C(N)=O)C(=O)[C@@]2(O)C(O)=C1C4=O (mixture of isomers) | > 32 | > 32 | 32 | 4 | 8 | > 32 | > 32 | > 32 | > 32 | > 32 | 4 | 1 | > 32 | 32 | > 32
6 | CN(C)[C@@H]1C(O)=C(C(N)=O)C(=O)[C@@]2(O)C(O)=C3C(=O)c4c(O)c5c(c(F)c4C[C@H]3C[C@@H]12)[C@@H]1[C@@H](CCN1CCO)CN5 | 1 (≈ 1.75 µM) | 32 (≈ 55.9 µM) | 16 (≈ 27.9 µM) | 2 (≈ 3.49 µM) | 1 (≈ 1.75 µM) | 4 (≈ 6.99 µM) | > 32 | 4 (≈ 6.99 µM) | 16 (≈ 27.9 µM) | 8 (≈ 14 µM) | 0.125 (≈ 0.218 µM) | 0.25 (≈ 0.437 µM) | > 32 | 1 (≈ 1.75 µM) | 32 (≈ 55.9 µM)
7 | CC1C[C@H]2CNc3c(O)c4c(c(OC(F)(F)F)c3[C@H]2N1C)C[C@H]1C[C@H]2[C@H](N(C)C)C(O)=C(C(N)=O)C(=O)[C@@]2(O)C(O)=C1C4=O (stereo not given in full) | ≤ 0.0156 | 8 (≈ 12.8 µM) | 0.0625 (≈ 0.1 µM) | 0.0312 (≈ 0.0501 µM) | ≤ 0.0156 | 0.0312 (≈ 0.0501 µM) | 1 (≈ 1.61 µM) | 2 (≈ 3.21 µM) | 2 (≈ 3.21 µM) | 2 (≈ 3.21 µM) | ≤ 0.0156 | ≤ 0.0156 | 16 (≈ 25.7 µM) | 0.0312 (≈ 0.0501 µM) | 0.25 (≈ 0.402 µM)
8 | CCN1CC[C@H]2CNc3c(O)c4c(c(F)c3[C@H]21)C[C@H]1C[C@H]2[C@H](N(C)C)C(O)=C(C(N)=O)C(=O)[C@@]2(O)C(O)=C1C4=O | 0.125 (≈ 0.225 µM) | 8 (≈ 14.4 µM) | 0.25 (≈ 0.449 µM) | 0.25 (≈ 0.449 µM) | 0.0625 (≈ 0.112 µM) | 0.5 (≈ 0.898 µM) | 2 (≈ 3.59 µM) | 1 (≈ 1.8 µM) | 0.5 (≈ 0.898 µM) | 1 (≈ 1.8 µM) | ≤ 0.0156 | 0.0625 (≈ 0.112 µM) | 16 (≈ 28.7 µM) | 0.0625 (≈ 0.112 µM) | 1 (≈ 1.8 µM)
9 | CN(C)[C@@H]1C(O)=C(C(N)=O)C(=O)[C@@]2(O)C(O)=C3C(=O)c4c(O)c5c(c(OC(F)(F)F)c4C[C@H]3C[C@@H]12)[C@@H]1[C@H](CN5)CC2CCCN21 (stereo not given in full) | 0.125 (≈ 0.197 µM) | 8 (≈ 12.6 µM) | 0.25 (≈ 0.394 µM) | 0.25 (≈ 0.394 µM) | 0.0625 (≈ 0.0985 µM) | 1 (≈ 1.58 µM) | 16 (≈ 25.2 µM) | 2 (≈ 3.15 µM) | 4 (≈ 6.3 µM) | 4 (≈ 6.3 µM) | ≤ 0.0156 | 0.0625 (≈ 0.0985 µM) | 32 (≈ 50.4 µM) | 0.0625 (≈ 0.0985 µM) | 4 (≈ 6.3 µM)
10 | CN(C)[C@@H]1C(O)=C(C(N)=O)C(=O)[C@@]2(O)C(O)=C3C(=O)c4c(O)c5c(c(F)c4C[C@H]3C[C@@H]12)[C@H]1NCC[C@@]1(C)CN5 | 4 (≈ 7.37 µM) | 32 (≈ 59 µM) | 16 (≈ 29.5 µM) | 4 (≈ 7.37 µM) | 0.5 (≈ 0.922 µM) | 16 (≈ 29.5 µM) | > 32 | 4 (≈ 7.37 µM) | 16 (≈ 29.5 µM) | 4 (≈ 7.37 µM) | 0.25 (≈ 0.461 µM) | 1 (≈ 1.84 µM) | > 32 | 1 (≈ 1.84 µM) | 32 (≈ 59 µM)
11 | CN(C)c1cc(NC(=O)CNC(C)(C)C)c(O)c2c1C[C@H]1C[C@H]3[C@H](N(C)C)C(O)=C(C(N)=O)C(=O)[C@@]3(O)C(O)=C1C2=O [TIGECYCLINE] | 0.125 (≈ 0.213 µM) | 16 (≈ 27.3 µM) | 1 (≈ 1.71 µM) | 0.0625 (≈ 0.107 µM) | 0.125 (≈ 0.213 µM) | 0.125 (≈ 0.213 µM) | 8 (≈ 13.7 µM) | 1 (≈ 1.71 µM) | 4 (≈ 6.83 µM) | 4 (≈ 6.83 µM) | 0.0156 (≈ 0.0266 µM) | 0.125 (≈ 0.213 µM) | 16 (≈ 27.3 µM) | 0.0312 (≈ 0.0533 µM) | 2 (≈ 3.41 µM)
